High-throughput results (PubChem)
NR2E3 ag-1 – inhibitors of NR2E3-RetCOR corepressor binding, primary screen, NR2E3 agonist project, biochemical, TR-FRET, GST-NR2E3, biotin-RetCOR | Photoreceptor-specific nuclear receptor (Homo sapiens), Q9Y5X4 | 1536-well | inhibition of corepressor binding, % at 4.78 µM | actives 0.12% (n = 320,000);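 active = percent inhibition above the cutoff of mean plus 3 SD of all tested compounds, set per screening campaign, cut at about 20% in these data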;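 also: 0% = DMSO wells and 100% = biotin wells as full block of FRET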
Target sequence (Q9Y5X4 whole entry, looked up): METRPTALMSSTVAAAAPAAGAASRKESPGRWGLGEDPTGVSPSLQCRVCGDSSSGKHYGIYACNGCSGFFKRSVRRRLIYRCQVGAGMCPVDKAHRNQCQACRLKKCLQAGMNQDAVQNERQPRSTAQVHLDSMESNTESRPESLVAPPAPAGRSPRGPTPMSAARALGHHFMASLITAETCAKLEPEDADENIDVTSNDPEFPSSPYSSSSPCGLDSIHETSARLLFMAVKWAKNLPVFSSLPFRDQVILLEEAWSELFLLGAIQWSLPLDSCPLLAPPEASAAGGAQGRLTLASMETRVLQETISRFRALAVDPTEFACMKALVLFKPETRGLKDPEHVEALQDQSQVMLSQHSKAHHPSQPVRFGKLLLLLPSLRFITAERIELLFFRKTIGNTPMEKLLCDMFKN
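system = GST-tagged NR2E3 plus biotinylated RetCOR corepressor | input = 1.35 nM GST-NR2E3 | also added = 7 nM biotin-RetCOR | schedule = 5 h incubation at 4 °C | measured by = TR-FRET with europium anti-GST and streptavidin-D2, 340 nm excitation | read-out = percent loss of FRET ratio relative to control wells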
NR2E3 ag-2 – NR2E3 agonists in two-hybrid cells, primary screen, cell-based, luminescence, CHO-S, Gal4-NCOR/VP16-NR2E3 | luciferase | actives 0.35% (n = 360,000) | inhibition of corepressor binding, % at 3.98 µM | AID 602229, 2012;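 active = inhibition above the mean of all tested compounds plus 3 SD, cut at about 70% in these data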;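 also: 0% = DMSO with NR2E3 transfected cells and 100% = cells lacking NR2E3 construct; higher means lower luciferase signal from less NR2E3 corepressor binding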
PG9 Ab binder – binders of HIV-1 gp120 antibody PG9, primary screen, biochemical, TR-FRET; HIV-1 gp120 / PG9 antibody interaction; TR-FRET gp120-PG9 antibody binding; inhibition, % at 6.7 µM; actives 0.43% (n = 360,000); AID 624416, 2012; in the data active = inhibition above about 8.5%
Rev-erbA mod – modulators of Rev-erb alpha DNA binding, primary screen, biochemical, FITC-DNA, fluorescence polarization, uHTS | activity, % at 10 µM | actives 0.79% (n = 370,000) | Rev-erbα–FITC-DNA binding, 90 min | Nuclear receptor subfamily 1 group D member 1 (Homo sapiens), P20393 | AID 1259318, 2017;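 active = activity above about 14%, limit read from the data; passing the limit was not always enough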;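 also: 0% = DMSO wells with 35 nM protein and 100% = DMSO wells with 750 nM protein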
NR2E3 ag confirm – NR2E3 agonist confirmation in cells, cell-based, luminescence, CHO-S two-hybrid | shares compounds with NR2E3 ag-2 | CHO-S mammalian two-hybrid NR2E3-NCOR, luciferase luminescence | inhibition, % at 3.98 µM | actives 51% (n = 2,300);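 active = average inhibition above a cutoff equal to the mean inhibition of all tested compounds plus one SD, cut at about 70% in these data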;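 also: 0% = DMSO in NR2E3 cells and 100% = DMSO in cells lacking NR2E3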
VP16 counter – GAL4-VP16 reporter modulators, confirmation, counter-screen for NR2E3 agonist project, cell-based, luminescence, CHO-S, high throughput. inhibition, % at 3.98 µM. actives 29% (n = 2,300). shares compounds with NR2E3 ag-2. AID 624379, 2012. CHO-S GAL4-VP16 luciferase reporter;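 active = mean inhibition above a cutoff equal to the average over all tested compounds plus one standard deviation, cut at about 70% in these data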;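 also: luciferase from a UAS reporter driven by GAL4-VP16 transactivation; 0% = DMSO with VP16-transfected cells and 100% = DMSO with cells lacking VP16; higher means less reporter light so more repression of VP16 activity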
Numbers without * were called inactive. Compounds with a hit are over-represented: about 1.4% of the library has one in this group of screens.

What do the screens show for `CC(=O)OC1(C)CC(C)C(=O)C(C(O)CC2CC(=O)NC(=O)C2)C1` (stereo not given)?
NR2E3 ag-2: 105*; PG9 Ab binder: -1; Rev-erbA mod: -1; NR2E3 ag confirm: 99*; VP16 counter: 99*

What do the screens show for `NC(=S)c1cn(C2OC(CO)C(O)C2O)c2ncnc(N)c12` (stereo not given)?
NR2E3 ag-1: 0; NR2E3 ag-2: 103*; PG9 Ab binder: -1; Rev-erbA mod: -2; NR2E3 ag confirm: 98*; VP16 counter: 88*

What do the screens show for `CCC1C(=O)OCC1Cc1cncn1C` (stereo not given)?
Rev-erbA mod: 2

Results for COc1cc2c(cc1OC)[C@@]13CCN4CC5=CCOC6CC(=O)N2C1[C@H]6[C@H]5C[C@H]43 (stereo not given in full) ?
Rev-erbA mod: 10

How did c1ccc2c(c1)[IH]c1ccccc1-2 do in these assays?
NR2E3 ag-2: 100*; PG9 Ab binder: 0; Rev-erbA mod: -1; NR2E3 ag confirm: 97*; VP16 counter: 88*

How did O=C1CCO1 do in these assays?
Rev-erbA mod: -7

Results for CCC1(OC(=O)CN)C(=O)OCc2c1cc1n(c2=O)Cc2cc3ccccc3nc2-1 (stereo not given) ?
NR2E3 ag-1: 4; NR2E3 ag-2: 93*; NR2E3 ag confirm: 94*; VP16 counter: 56

Results for COc1ccc(CC2NCC(O)C2OC(C)=O)cc1 (stereo not given) ?
NR2E3 ag-2: 105*; PG9 Ab binder: 0; Rev-erbA mod: -7; NR2E3 ag confirm: 99*; VP16 counter: 99*

How did CN(C)c1ccc(/C=C/c2cc[n+](C)c3ccccc23)cc1 do in these assays?
NR2E3 ag-2: 61; PG9 Ab binder: -129; Rev-erbA mod: 7; NR2E3 ag confirm: 77*; VP16 counter: 38

How did COC(=O)C12OCC34C(CC5C(C)=C(O)C(=O)CC5(C)C3C(O)C1O)OC(=O)C(OC(=O)/C=C(\C)C(C)C)C24 (stereo not given) do in these assays?
NR2E3 ag-2: 103*; PG9 Ab binder: -1; Rev-erbA mod: 6; NR2E3 ag confirm: 100*; VP16 counter: 100*

How did N#Cc1nn(-c2c(Cl)cc(C(F)(F)F)cc2Cl)c(N)c1S(=O)C(F)(F)F (stereo not given) do in these assays?
Rev-erbA mod: 0

Results for S=C=NCc1ccccc1 ?
Rev-erbA mod: 6

Results for CC1=CC2OC3CC4OC(=O)C=CC=CC(C(C)O)OCC(O)C(C)CC(=O)OCC2(CC1O)C4(C)C31CO1 (stereo not given) ?
NR2E3 ag-2: 101*; PG9 Ab binder: 1; Rev-erbA mod: -3; NR2E3 ag confirm: 100*; VP16 counter: 99*

How did C#CCCC[C@@H]1OC(=O)CNC(=O)C([C@@H](C)CC)NC(=O)[C@@H]2CCCN2C(=O)C([C@@H](C)CC)OC(=O)[C@H](Cc2ccccc2)N(C)C(=O)[C@H](C(C)C)NC(=O)C1(C)C (stereo not given in full) do in these assays?
NR2E3 ag-2: 3; PG9 Ab binder: -1; Rev-erbA mod: 3

What do the screens show for `C=C1C(=O)O[C@@H]2C[C@@H](C)[C@@H]3C=CC(=O)[C@@]3(C)[C@@H](O)[C@H]12`?
NR2E3 ag-1: 8; NR2E3 ag-2: 100*; PG9 Ab binder: -1; Rev-erbA mod: 2; NR2E3 ag confirm: 99*; VP16 counter: 54

Results for COc1cc2nc(CN3CC=C(c4ccccc4)CC3)[nH]c(=O)c2cc1OC ?
NR2E3 ag-1: 0; NR2E3 ag-2: 90*; PG9 Ab binder: -1; Rev-erbA mod: 2; NR2E3 ag confirm: 99*; VP16 counter: 42

Results for NCC(O)c1cccc(O)c1 (stereo not given) ?
Rev-erbA mod: 3

What do the screens show for `COc1ccc2c(c1)[C@]13CCCC[C@H]1[C@H](C2)N(C)CC3`?
Rev-erbA mod: 3

What do the screens show for `c1ccc2c(c1)sc1ccccc12`?
Rev-erbA mod: 1

What do the screens show for `CN1C(=O)[C@@]23C[C@]4(c5c[nH]c6ccccc56)c5ccccc5N(S(=O)(=O)c5ccccc5)[C@@H]4N2C(=O)[C@@H]1SS3`?
Rev-erbA mod: -1

What do the screens show for `O=C(O)CCCO`?
Rev-erbA mod: -11

What do the screens show for `COC(=O)C1(N(C)c2ccccc2)CCN(Cc2ccccc2)CC1`?
Rev-erbA mod: 0

Results for CN(C)c1ccc(/C=C/C=C/c2sc3ccccc3[n+]2C)cc1 ?
NR2E3 ag-1: -13; NR2E3 ag-2: 20; PG9 Ab binder: -126; Rev-erbA mod: -6

What do the screens show for `CC(=O)OC1C(O)C(C)OC(OC2C(OC(=O)C3CCC4C(C3)OC3(CC(OC(=O)/C=C/c5ccccc5)C(C)CO3)C43CO3)OC(C)C(O)C2OC(C)=O)C1O` (stereo not given)?
NR2E3 ag-2: 103*; PG9 Ab binder: 1; Rev-erbA mod: 4; NR2E3 ag confirm: 99*; VP16 counter: 99*

How did Nc1ncnc2c1ccn2[C@@H]1O[C@H](CO)[C@@H](O)[C@H]1O do in these assays?
NR2E3 ag-1: 2; NR2E3 ag-2: 100*; PG9 Ab binder: 0; Rev-erbA mod: 3; NR2E3 ag confirm: 98*; VP16 counter: 89*

Results for CCC(C)C1NC(=O)C(NC(=O)C(CC(C)C)N(C)C(=O)C2CCCN2C(=O)C(C)O)C(C)OC(=O)C(Cc2ccc(OC)cc2)N(C)C(=O)C2CCCN2C(=O)C(CC(C)C)NC(=O)[C@H](C)C(=O)[C@H](C(C)C)OC(=O)CC1O (stereo not given in full) ?
NR2E3 ag-2: 102*; PG9 Ab binder: -3; Rev-erbA mod: 1; NR2E3 ag confirm: 99*; VP16 counter: 100*

What do the screens show for `CC(=O)OC(C)(C)/C=C/C(=O)C(C)(O)C1C(O)CC2(C)C3CC=C4C(CC(O)C(=O)C4(C)C)C3(C)C(=O)CC12C` (stereo not given)?
NR2E3 ag-2: 63; PG9 Ab binder: 1; Rev-erbA mod: 2; NR2E3 ag confirm: 80*; VP16 counter: 48

What do the screens show for `c1ccc2c(c1)-c1cccc3cccc-2c13`?
NR2E3 ag-1: 1; NR2E3 ag-2: -8; PG9 Ab binder: 1; Rev-erbA mod: -5
